Test results taken from ChEMBL document CHEMBL2057185, “Analogs of N'-hydroxy-N-(4H,5H-naphtho[1,2-d]thiazol-2-yl)methanimidamide inhibit Mycobacterium tuberculosis methionine aminopeptidases” (Bioorg Med Chem, 2012).
Values after ≈ are worked out from the molar mass of the structure shown. Active and inactive are the calls of the source. The calls are words filed in the database; no cut-off is given here.

Tests used:
[1] = Inhibition of Mycobacterium tuberculosis C-terminal His6-tagged MetAP1A using methionylprolyl-p-nitroanilide as substrate incubated for 20 mins prior to substrate addition measured for 20 mins by spectrophotometry in presence of Mn2+
Outline: (§1)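 Coupled colorimetric assay in 40 mM HEPES pH 7.5, 100 mM NaCl, 10 µM CoCl₂ or MnCl₂. Enzyme was 200 nM MetAP1a or 100 nM MetAP1c, with 1.5 U/mL Bacillus coagulans proline aminopeptidase as coupling enzyme. Eleven inhibitor levels (0.049–50 µM) were preincubated 20 min at room temperature. Met-Pro-pNA was added to 600 µM final, and A405 was followed 20 min against DMSO wells. IC50 came from nonlinear regression, averaging ≥3 independent triplicate experiments ± SD.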

[2] = Inhibition of Mycobacterium tuberculosis N-terminal His6-tagged MetAP1C using methionylprolyl-p-nitroanilide as substrate incubated for 20 mins prior to substrate addition measured for 20 mins by spectrophotometry in presence of Mn2+; outline: as §1
[3] = Inhibition of Mycobacterium tuberculosis C-terminal His6-tagged MetAP1A using methionylprolyl-p-nitroanilide as substrate incubated for 20 mins prior to substrate addition measured for 20 mins by spectrophotometry in presence of Co2+; outline: as §1
[4] = tested on: Mycobacterium tuberculosis; test: Antimycobacterial activity against Mycobacterium tuberculosis H37Rv after 2 weeks; format: functional; settings: 336 h
Outline: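 Each well received log-phase M. tuberculosis H37Rv diluted to ≈10⁶ CFU/mL in 7H9. An uninoculated sterile control was included. Plates were sealed and incubated 37 °C for two weeks.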

[5] = Inhibition of Mycobacterium tuberculosis N-terminal His6-tagged MetAP1C using methionylprolyl-p-nitroanilide as substrate incubated for 20 mins prior to substrate addition measured for 20 mins by spectrophotometry in presence of Co2+; outline: as §1
[6] = Co2+ chelation activity of the compound at 10 uM; format: functional
Outline: (§2)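 UV-vis spectra were recorded for compounds at 10 µM in MetAP assay buffer, with and without 10 µM cobalt or manganese chloride.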

[7] = Mn2+ chelation activity of the compound at 10 uM; format: functional; outline: as §2
[8] = Chemical stability of the compound in Middlebrook 7H9 broth at 200 ug/mL after 10 days by HPLC analysis; format: physicochemical; settings: 240 h
[9] = tested on: Mycobacterium tuberculosis; test: Antimycobacterial activity against Mycobacterium tuberculosis H37Rv ATCC 27294 after 7 days by microplate alamar blue assay; format: functional; settings: H37Rv ATCC 27294, 168 h
[10] = Inhibition of Mycobacterium tuberculosis MetAP1A expressed in Escherichia coli using Met-AMC as substrate in presence of Mn2+
[11] = Inhibition of Mycobacterium tuberculosis MetAP1C expressed in Escherichia coli using Met-AMC as substrate in presence of Mn2+

SMILES	IC50 [1] [µM]	IC50 [2] [µM]	IC50 [3] [µM]	MIC [4] [mg/L]	IC50 [5] [µM]	Activity [6]	Activity [7]	Stability [8]	MIC [9] [mg/L]	IC50 [10] [µM]	IC50 [11] [µM]
COc1ccc2c(c1)Cc1sc(N/C=N\O)nc1-2	> 50	> 50	> 50	100 (≈ 383 µM)	> 50	–	–	–	–	–	–
O/N=C\Nc1nc2c(s1)CCc1cc3c(cc1-2)OCO3	> 20	12.5	15.4	> 200	> 20	–	–	–	–	–	–
O/N=C\Nc1nc2c(s1)COc1cc3c(cc1-2)OCO3	> 10	4.4	1.43	100 (≈ 343 µM)	0.73	Active	Active	–	–	–	–
COc1ccc2c(c1)CCc1sc(NC(=O)[C@H](C)O)nc1-2	> 50	> 50	> 50	–	> 50	–	–	–	–	–	–
Nc1nc2c(s1)CCc1ccccc1-2	> 50	> 50	> 50	–	> 50	–	–	–	–	–	–
COc1ccc2c(c1)OC(c1ccccc1)c1sc(N/C=N\O)nc1-2 (configuration not stated)	9.7	> 50	6.7	> 200	> 50	–	–	–	–	–	–
COc1ccc2c(c1)CCc1sc(/N=C/c3ccco3)nc1-2	> 50	> 50	> 50	–	> 50	–	–	–	–	–	–
COc1ccc2c(c1)CCc1sc(/N=C/c3ccccc3O)nc1-2	> 50	> 50	> 50	–	> 50	–	–	–	–	–	–
COc1ccc(-c2csc(N/C=N\O)n2)cc1OC	> 20	7	> 20	200 (≈ 716 µM)	6.6	–	–	–	–	–	–
O/N=C\Nc1nc2c(s1)CCCc1cc3c(cc1-2)OCO3	> 50	14.5	15.4	> 200	1.4	–	–	–	–	–	–
COc1ccc2c(c1)CCc1sc(N)nc1-2	> 50	> 50	> 50	–	> 50	–	–	–	–	–	–
CCCCCCCCC(=O)Nc1nc2c(s1)CCc1ccccc1-2	> 50	> 50	> 50	–	> 50	–	–	–	–	–	–
O/N=C\Nc1nc2c(s1)CCOc1cc3c(cc1-2)OCO3	24.5	3.13	1.26	> 200	0.38	Active	Active	Stable	–	–	–
O/N=C\Nc1nc2c(s1)CCc1ccccc1-2	> 50	> 50	11.5	100 (≈ 408 µM)	1.05	–	–	Stable	–	–	–
COc1ccc2c(c1)CCc1sc(N/C=N\O)nc1-2	> 50	> 50	5.35	> 200	1.33	–	–	Stable	–	–	–
O=C1C(Br)=C(Br)C(=O)c2ccccc21 [2,3-Dibromo-1,4-naphthoquinone]	–	–	1.14	25 (≈ 79.1 µM)	0.71	–	–	–	–	–	–
CCCCCCCCC(=O)Nc1nc2c(s1)CCc1cc(OC)ccc1-2	> 50	> 50	> 50	–	> 50	–	–	–	–	–	–
COc1ccc2c(c1)-c1nc(NC=NO)sc1CC2	> 50	2.33	1.9	200 (≈ 726 µM)	0.64	–	–	Stable	–	–	–
COc1cc2c(cc1OC)-c1nc(N/C=N\O)sc1CC2	14.6	> 50	14.6	> 200	3.77	–	–	–	–	–	–
CO[C@@H](C(=O)NCCOc1c(C)cc(C)cc1C)[C@H](O)[C@@H](O)[C@H](O)/C=C/C(C)(C)C	–	–	–	–	–	–	–	–	18.5 (≈ 43.7 µM)	6.9	0.54
COc1ccc2c(c1)OCc1sc(N/C=N\O)nc1-2	4.7	> 50	4.9	> 200	> 50	Active	Active	–	–	–	–
COc1ccc2c(c1)CCc1sc(NC(C)=O)nc1-2	> 50	> 50	> 50	–	> 50	–	–	–	–	–	–
CN(C)/C=N/c1nc2c(s1)CCc1ccccc1-2	27.7	> 50	28.9	–	36.3	–	–	–	–	–	–
COc1cccc2c1CCc1sc(N/C=N\O)nc1-2	11.7	10.3	11.3	> 200	1.89	–	–	–	–	–	–
